The source made the active and inactive calls. The rule behind the calls is not given here.
What was measured:
Rattus norvegicus [1] = test: Bradycardic activity was evaluated in an anesthetized rat model as percent heart rate(beats/min) reduction 20 min after iv injection of 5 mg/kg of the compound; NA=Not active; format: functional, organism-based; parameters: dose 5 mg/kg
Method in brief: (§1)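 Male Chbb:THOM rats, 200-250 g, anesthetized with pentobarbital sodium 50 mg/kg ip, with the trachea cannulated and artificial respiration given. Heart rate was recorded continuously by an ECG-triggered beat-to-beat tachograph before and at 5 and 20 min after a single iv injection of 5 mg/kg. Values are % change from pre-dose, reported ± SEM.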

Rattus norvegicus [2] = test: Bradycardic activity was evaluated in an anesthetized rat model as percent heart rate(beats/min) reduction 5 min after iv injection of 5 mg/kg of the compound; NA=Not active; format: functional, organism-based; parameters: dose 5 mg/kg; method in brief: as §1
Rattus norvegicus [3] = test: Hypotensive activity was evaluated in an anesthetized rat model as percent mean aortic blood pressure(mm hg) reduction 5 min after iv injection of 5 mg/kg of the compound; NA=Not active; format: functional, organism-based; parameters: dose 5 mg/kg; conditions: Artery
Method in brief: (§2)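 In pentobarbital-anesthetized (50 mg/kg ip), artificially ventilated male Chbb:THOM rats (200-250 g), mean aortic pressure was measured through a carotid artery cannula connected to an electromechanical transducer. Readings were taken before and 5 min after 5 mg/kg iv. Values are % change from baseline, ± SEM.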

Rattus norvegicus [4] = test: Bradycardic activity was evaluated in an anesthetized rat model as percent heart rate(beats/min) reduction 20 min after iv injection of 5 mg/kg of the compound; NA= Not active; format: functional, organism-based; parameters: dose 5 mg/kg; method in brief: as §1
Rattus norvegicus [5] = test: Hypotensive activity was evaluated in an anesthetized rat model as percent mean aortic blood pressure(mm hg) reduction 5 min after iv injection of 5 mg/kg; format: functional, Artery; method in brief: as §2
Rattus norvegicus [6] = test: Bradycardic activity was evaluated in an anesthetized rat model as percent heart rate(beats/min) reduction 20 min after iv injection of 5 mg/kg; format: functional; method in brief: as §1
Rattus norvegicus [7] = test: Bradycardic activity was evaluated in an anesthetized rat model as percent heart rate(beats/min) reduction 5 min after iv injection of 5 mg/kg; format: functional; method in brief: as §1
[8] = (§3) delta HR Ratio measured as the ratio of delta HR(20 min)/delta HR (5 min); format: functional
Method in brief: (§4)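 Duration-of-action index: the % heart-rate reduction at 20 min divided by that at 5 min after 5 mg/kg iv. Rats were male Chbb:THOM, pentobarbital-anesthetized and ventilated, with heart rate taken from an ECG-triggered tachograph.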

Rattus norvegicus [9] = organism: Rattus norvegicus; test: (§5) Ratio of heart rate reduction to mean arterial blood pressure reduction; format: functional
Method in brief: (§6)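 Selectivity parameter S: the % heart-rate reduction divided by the % mean arterial pressure reduction, both read 5 min after 5 mg/kg iv in anesthetized, ventilated male Chbb:THOM rats. Heart rate came from an ECG-triggered tachograph and pressure from a carotid cannula.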

[10] = as §5; format: tissue-based; method in brief: as §6
[11] = as §3; method in brief: as §4

Row | Ratio [11] | SMILES | Delta HR (Rattus norvegicus [1]) | Delta HR (Rattus norvegicus [2]) | Delta MAP (Rattus norvegicus [3]) | Delta HR (Rattus norvegicus [4]) | Delta MAP (Rattus norvegicus [5]) [%] | Delta HR (Rattus norvegicus [6]) [%] | Delta HR (Rattus norvegicus [7]) [%] | Ratio [8] | Selectivity (Rattus norvegicus [9]) | Selectivity [10]
1 |  | COc1cc2c(cc1OC)CC(=O)N(CCCN(C)CCn1ccnc1)CC2 | inactive | inactive | inactive |  |  |  |  |  |  | 
2 |  | COc1cc2c(cc1OC)CC(=O)N(CCCN(C)Cc1cccnc1)CC2 | inactive | inactive | inactive |  |  |  |  |  |  | 
3 |  | COc1cc2c(cc1OC)CC(=O)N(CCCN(C)CCc1c[nH]cn1)CC2 |  | inactive |  | inactive | -11 |  |  |  |  | 
4 |  | COc1ccc2c(CCN(C)CCCN3CCc4cc(OC)c(OC)cc4CC3=O)csc2c1 |  |  |  |  | -52 | -60 | -67 | 0.89 | 1.3 | 
5 |  | COc1cc2c(cc1OC)CC(=O)N(CCCN(C)CCc1cn(C)cn1)CC2 |  |  |  |  | -10 | -11 | -10 | 1.1 | 1 | 
6 | 0.88 | COc1cc2c(cc1OC)CC(=O)N(CCCN(C)CCc1c[nH]c3c(C)cccc13)CC2 |  |  |  |  | -26 | -44 | -50 |  |  | 1.9
